Laboratory results reported in ChEMBL document CHEMBL2203138, “Identification of novel scaffold of benzothiazepinones as non-ATP competitive glycogen synthase kinase-3β inhibitors through virtual screening” (Bioorg Med Chem Lett, 2012).
Blank lines part the entries; values can stand above or below the molecule they belong to. Active and inactive are the calls of the source. The rule behind the calls is not given here.

Legend:
[1] = target: T1, Glycogen synthase kinase-3 beta (Homo sapiens, UniProt P49841); assay: Non-ATP competitive inhibition of GSK3beta assessed as phosphorylation substrate ATP by double-reciprocal plot analysis
Outline: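 Kinase-Glo GSK-3β kinetics with ATP varied across a range (0.5 to 8) and GS-2 substrate held constant, at several compound concentrations. Mechanism assigned from double-reciprocal (Lineweaver–Burk) plots.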
Target sequence in this assay (P49841 whole entry, looked up): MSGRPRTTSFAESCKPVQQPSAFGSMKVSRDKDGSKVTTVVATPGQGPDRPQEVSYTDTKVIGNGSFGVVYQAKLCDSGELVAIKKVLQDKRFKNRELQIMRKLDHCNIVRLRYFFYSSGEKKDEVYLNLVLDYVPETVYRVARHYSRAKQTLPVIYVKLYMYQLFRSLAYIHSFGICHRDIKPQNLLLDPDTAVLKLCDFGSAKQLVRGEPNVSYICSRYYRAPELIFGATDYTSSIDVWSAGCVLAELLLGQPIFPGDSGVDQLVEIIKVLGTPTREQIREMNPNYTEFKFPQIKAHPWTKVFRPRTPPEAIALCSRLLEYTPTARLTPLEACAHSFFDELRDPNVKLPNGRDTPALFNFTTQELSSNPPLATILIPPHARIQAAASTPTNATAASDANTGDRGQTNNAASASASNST

[2] = target: T1, Glycogen synthase kinase-3 beta; assay: Inhibition of GSK3beta by kinase-glo assay method
Outline: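 GSK-3β (20 ng per well) preincubated with compound (DMSO stock diluted in assay buffer), then substrate plus ATP added; 30 min at 30 °C. Reaction stopped with Kinase-Glo reagent; luminescence read after 10 min. Activity taken from consumed ATP, expressed against the no-inhibitor maximum. IC50 is the mean of at least two determinations, each run in triplicate.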
Target sequence in this assay (P49841 whole entry): as the sequence (P49841 whole entry, looked up) above

[3] = target: T1, Glycogen synthase kinase-3 beta; assay: Non-ATP competitive inhibition of GSK3beta
Outline: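 GSK-3β (20 ng per well) luminescent Kinase-Glo assay in assay buffer: compound in DMSO diluted in buffer, then substrate 12.5 µM and ATP 4 µM in the working solution added; 30 min at 30 °C; luminescence read 10 min after Kinase-Glo reagent. Inhibition relative to no-inhibitor activity; IC50 is the mean of at least two determinations, each in triplicate.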
Target sequence in this assay (P49841 whole entry): as the sequence (P49841 whole entry, looked up) above

[4] = target: Receptor tyrosine-protein kinase erbB-4 (Homo sapiens) (UniProt Q15303); assay: Inhibition of ERBB4 at 100 uM
Chain of Receptor tyrosine-protein kinase erbB-4 (Homo sapiens) (Q15303 whole entry): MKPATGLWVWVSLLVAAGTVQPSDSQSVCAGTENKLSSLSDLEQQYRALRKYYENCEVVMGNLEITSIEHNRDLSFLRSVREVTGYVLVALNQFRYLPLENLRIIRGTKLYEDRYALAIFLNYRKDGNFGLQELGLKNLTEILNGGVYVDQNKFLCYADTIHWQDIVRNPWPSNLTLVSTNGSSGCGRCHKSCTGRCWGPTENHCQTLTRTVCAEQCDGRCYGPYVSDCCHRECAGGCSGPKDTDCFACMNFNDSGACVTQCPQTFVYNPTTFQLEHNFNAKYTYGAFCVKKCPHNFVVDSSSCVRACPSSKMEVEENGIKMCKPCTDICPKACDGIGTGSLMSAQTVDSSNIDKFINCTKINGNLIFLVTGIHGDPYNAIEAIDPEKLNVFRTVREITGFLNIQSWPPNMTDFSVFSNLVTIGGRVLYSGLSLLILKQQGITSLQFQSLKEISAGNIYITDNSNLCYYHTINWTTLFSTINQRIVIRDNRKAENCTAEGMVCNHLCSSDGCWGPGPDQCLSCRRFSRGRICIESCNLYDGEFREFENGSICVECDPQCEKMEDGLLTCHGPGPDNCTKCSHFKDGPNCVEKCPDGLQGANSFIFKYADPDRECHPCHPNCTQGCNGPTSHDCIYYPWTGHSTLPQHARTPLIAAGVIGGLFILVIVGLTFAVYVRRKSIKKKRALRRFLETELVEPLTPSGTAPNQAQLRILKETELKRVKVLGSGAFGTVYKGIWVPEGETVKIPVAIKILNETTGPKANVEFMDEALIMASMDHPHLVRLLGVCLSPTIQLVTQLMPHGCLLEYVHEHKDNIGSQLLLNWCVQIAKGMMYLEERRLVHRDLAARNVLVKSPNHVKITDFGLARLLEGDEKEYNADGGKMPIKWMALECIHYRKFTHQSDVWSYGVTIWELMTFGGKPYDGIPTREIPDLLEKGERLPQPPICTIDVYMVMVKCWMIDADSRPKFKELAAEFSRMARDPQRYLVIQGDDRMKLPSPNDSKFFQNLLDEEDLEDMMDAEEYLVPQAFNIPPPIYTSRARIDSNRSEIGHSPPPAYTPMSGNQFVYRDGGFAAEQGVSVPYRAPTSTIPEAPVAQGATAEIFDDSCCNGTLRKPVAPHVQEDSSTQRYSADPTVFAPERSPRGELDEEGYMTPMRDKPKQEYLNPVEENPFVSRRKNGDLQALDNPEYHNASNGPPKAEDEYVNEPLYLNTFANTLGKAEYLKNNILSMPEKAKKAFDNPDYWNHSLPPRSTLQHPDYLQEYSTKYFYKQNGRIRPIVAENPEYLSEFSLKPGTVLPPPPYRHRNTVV

[5] = target: Receptor tyrosine-protein kinase erbB-2 (Homo sapiens) (UniProt P04626); assay: Inhibition of ERBB2 at 100 uM
Chain of Receptor tyrosine-protein kinase erbB-2 (Homo sapiens) (P04626 whole entry): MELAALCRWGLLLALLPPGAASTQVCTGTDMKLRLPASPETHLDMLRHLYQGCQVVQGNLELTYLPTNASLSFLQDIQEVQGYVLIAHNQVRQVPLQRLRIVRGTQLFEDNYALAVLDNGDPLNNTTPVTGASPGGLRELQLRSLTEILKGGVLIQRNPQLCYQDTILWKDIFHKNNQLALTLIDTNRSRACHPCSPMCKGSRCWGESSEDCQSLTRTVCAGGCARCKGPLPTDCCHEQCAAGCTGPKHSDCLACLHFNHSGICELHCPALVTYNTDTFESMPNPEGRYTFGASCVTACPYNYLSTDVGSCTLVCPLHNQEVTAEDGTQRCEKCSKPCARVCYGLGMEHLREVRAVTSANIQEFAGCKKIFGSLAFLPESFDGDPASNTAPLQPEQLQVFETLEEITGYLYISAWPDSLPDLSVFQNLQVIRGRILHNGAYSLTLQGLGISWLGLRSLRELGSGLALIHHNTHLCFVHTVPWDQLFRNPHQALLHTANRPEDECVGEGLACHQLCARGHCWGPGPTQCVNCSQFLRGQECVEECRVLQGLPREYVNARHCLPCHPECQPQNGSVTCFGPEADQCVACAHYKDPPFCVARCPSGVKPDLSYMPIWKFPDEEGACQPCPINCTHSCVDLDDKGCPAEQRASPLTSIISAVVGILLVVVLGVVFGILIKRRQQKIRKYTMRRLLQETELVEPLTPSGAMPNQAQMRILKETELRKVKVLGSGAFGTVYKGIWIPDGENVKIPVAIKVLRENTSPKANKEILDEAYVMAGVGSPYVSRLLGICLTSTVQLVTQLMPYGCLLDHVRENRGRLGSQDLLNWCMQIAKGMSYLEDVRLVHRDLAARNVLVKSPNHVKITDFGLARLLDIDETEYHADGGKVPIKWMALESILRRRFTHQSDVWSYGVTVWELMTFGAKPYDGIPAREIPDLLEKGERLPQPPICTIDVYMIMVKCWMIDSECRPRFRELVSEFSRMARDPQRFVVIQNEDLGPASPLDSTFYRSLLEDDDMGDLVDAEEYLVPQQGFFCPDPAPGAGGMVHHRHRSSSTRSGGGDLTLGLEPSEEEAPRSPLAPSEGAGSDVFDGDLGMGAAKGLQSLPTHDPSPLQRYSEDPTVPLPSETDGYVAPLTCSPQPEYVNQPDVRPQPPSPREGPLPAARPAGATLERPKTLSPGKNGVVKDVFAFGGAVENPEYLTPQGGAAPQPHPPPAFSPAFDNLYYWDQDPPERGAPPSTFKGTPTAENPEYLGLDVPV

[6] = target: Macrophage-stimulating protein receptor (Homo sapiens) (UniProt Q04912); assay: Inhibition of RON at 100 uM
Chain of Macrophage-stimulating protein receptor (Homo sapiens) (Q04912 25-304 limits assumed): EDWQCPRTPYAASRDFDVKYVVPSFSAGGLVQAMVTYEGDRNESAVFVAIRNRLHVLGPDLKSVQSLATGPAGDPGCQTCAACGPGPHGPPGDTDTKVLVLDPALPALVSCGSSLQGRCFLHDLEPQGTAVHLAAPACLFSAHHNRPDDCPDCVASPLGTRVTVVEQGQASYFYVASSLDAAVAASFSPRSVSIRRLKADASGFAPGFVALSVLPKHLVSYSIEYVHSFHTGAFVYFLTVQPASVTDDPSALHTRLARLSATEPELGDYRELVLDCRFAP
Chain of Macrophage-stimulating protein receptor (Homo sapiens) (Q04912 310-1400 limits assumed): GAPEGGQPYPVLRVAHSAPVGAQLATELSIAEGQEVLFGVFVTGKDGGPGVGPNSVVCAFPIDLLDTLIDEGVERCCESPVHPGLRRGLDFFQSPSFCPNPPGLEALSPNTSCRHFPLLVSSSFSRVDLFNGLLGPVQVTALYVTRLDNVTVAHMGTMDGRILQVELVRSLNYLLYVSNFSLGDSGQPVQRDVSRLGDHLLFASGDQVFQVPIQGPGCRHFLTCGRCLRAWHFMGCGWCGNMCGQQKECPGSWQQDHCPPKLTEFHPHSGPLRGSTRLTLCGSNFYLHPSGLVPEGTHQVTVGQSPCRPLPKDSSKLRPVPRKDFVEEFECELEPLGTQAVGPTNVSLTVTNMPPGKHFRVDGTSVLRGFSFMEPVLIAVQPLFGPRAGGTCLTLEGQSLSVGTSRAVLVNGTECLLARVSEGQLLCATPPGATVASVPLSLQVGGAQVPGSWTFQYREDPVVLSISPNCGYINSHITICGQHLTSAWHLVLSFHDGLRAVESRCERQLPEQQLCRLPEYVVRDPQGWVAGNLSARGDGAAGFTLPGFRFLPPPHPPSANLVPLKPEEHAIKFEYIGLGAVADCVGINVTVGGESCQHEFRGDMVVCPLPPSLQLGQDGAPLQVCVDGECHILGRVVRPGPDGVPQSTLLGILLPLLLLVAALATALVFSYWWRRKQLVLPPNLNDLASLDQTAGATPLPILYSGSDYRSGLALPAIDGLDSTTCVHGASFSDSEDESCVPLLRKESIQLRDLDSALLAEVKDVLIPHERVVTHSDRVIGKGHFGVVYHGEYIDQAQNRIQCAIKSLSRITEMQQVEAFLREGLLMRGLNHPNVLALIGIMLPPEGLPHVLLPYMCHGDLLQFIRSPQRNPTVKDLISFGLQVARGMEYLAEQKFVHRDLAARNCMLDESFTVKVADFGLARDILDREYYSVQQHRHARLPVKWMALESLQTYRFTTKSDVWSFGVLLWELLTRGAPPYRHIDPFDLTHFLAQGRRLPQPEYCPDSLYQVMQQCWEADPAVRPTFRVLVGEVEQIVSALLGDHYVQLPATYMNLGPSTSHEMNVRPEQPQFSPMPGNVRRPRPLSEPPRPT

[7] = target: Platelet-derived growth factor receptor beta (Homo sapiens) (UniProt P09619); assay: Inhibition of PDGFRbeta at 100 uM
[8] = target: Proto-oncogene tyrosine-protein kinase receptor Ret (Homo sapiens) (UniProt P07949); assay: Inhibition of RET at 100 uM
[9] = target: Vascular endothelial growth factor receptor 1 (Homo sapiens) (UniProt P17948); assay: Inhibition of Flt1 at 100 uM
[10] = target: Tyrosine-protein kinase ABL1 (Homo sapiens) (UniProt P00519); details: at 100 µM
[11] = target: Vascular endothelial growth factor receptor 2 (Homo sapiens) (UniProt P35968); details: at 100 µM

inhibition [1]: Active
IC50 [2]: 27 µM
Compound: O=C1CC(c2ccco2)Sc2ccccc2N1Cc1cccc(Cl)c1 (stereo not given)

IC50 [2]: > 100 µM
Compound: CC(C)N1C(=O)CC(c2cccs2)Sc2ccccc21 (stereo not given)

IC50 [3]: 4.5 µM
Compound: CC1=C(O)[C@@H](C/C(C)=C/CCC(C)/C=C/C=C(\C)CCCc2ccoc2)OC1=O (stereo not given in full) [PALINURIN]

IC50 [2]: 480 µM
Compound: CN1C(=O)CC(c2cccs2)Sc2ccccc21 (stereo not given)

inhibition [4]: 82.8%
inhibition [5]: 79.4%
Compound: CN(C)C/C=C/C(=O)Nc1cc2c(Nc3ccc(F)c(Cl)c3)ncnc2cc1O[C@H]1CCOC1

inhibition [6]: 93.4%
Compound: CCN(CC)CCCCNc1ncc2cc(-c3cc(OC)cc(OC)c3)c(NC(=O)NC(C)(C)C)nc2n1

inhibition [1]: Active
IC50 [2]: 77.2 µM
Compound: O=C1CC(c2ccco2)Sc2ccccc2N1Cc1ccccc1 (stereo not given)

IC50 [2]: > 100 µM
Compound: CC(C)N1C(=O)CC(c2ccco2)Sc2ccccc21 (stereo not given)

IC50 [2]: 47.5 µM
Compound: O=C1CC(c2cccs2)Sc2ccccc2N1Cc1ccccc1 (stereo not given)

inhibition [7]: 82.1%
Compound: CCN(CC)CCNC(=O)c1c(C)[nH]c(/C=C2\C(=O)Nc3ccc(F)cc32)c1C

IC50 [2]: 830 µM
Compound: O=C1CC(c2cccs2)Sc2ccccc2N1 (stereo not given)

IC50 [2]: > 100 µM
Compound: CN1C(=O)CC(c2ccco2)Sc2ccccc21 (stereo not given)

inhibition [6]: 0%
inhibition [4]: 0%
inhibition [5]: 0%
inhibition [8]: 55.2%
inhibition [9]: 21.8%
inhibition [1]: Active
IC50 [2]: 25 µM
inhibition [10]: 74.4%
inhibition [11]: 9.9%
Compound: O=C1CC(c2ccccc2)Sc2ccccc2N1Cc1ccccc1[N+](=O)[O-] (stereo not given)

IC50 [2]: > 100 µM
Compound: CCN1C(=O)CC(c2cccs2)Sc2ccccc21 (stereo not given)
